The values that follow come from ChEMBL document CHEMBL1146556, “Acetophenone derivatives from Acronychia pedunculata” (J Nat Prod, 2003).

For assay [1], the system named is Radical scavenging activity. Description: Antioxidant activity assessed as DPPH radical scavenging activity at 500 uM after 30 mins. The format is functional. The method, boiled down:
(§1)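 Radical scavenging was read as percent inhibition after a 30 min incubation.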
On the technique in general: Loss of DPPH colour is used to gauge radical scavenging.

In assay [2] the target is T1, Tyrosinase (Homo sapiens) (UniProt P14679).
T1 sequence (whole entry): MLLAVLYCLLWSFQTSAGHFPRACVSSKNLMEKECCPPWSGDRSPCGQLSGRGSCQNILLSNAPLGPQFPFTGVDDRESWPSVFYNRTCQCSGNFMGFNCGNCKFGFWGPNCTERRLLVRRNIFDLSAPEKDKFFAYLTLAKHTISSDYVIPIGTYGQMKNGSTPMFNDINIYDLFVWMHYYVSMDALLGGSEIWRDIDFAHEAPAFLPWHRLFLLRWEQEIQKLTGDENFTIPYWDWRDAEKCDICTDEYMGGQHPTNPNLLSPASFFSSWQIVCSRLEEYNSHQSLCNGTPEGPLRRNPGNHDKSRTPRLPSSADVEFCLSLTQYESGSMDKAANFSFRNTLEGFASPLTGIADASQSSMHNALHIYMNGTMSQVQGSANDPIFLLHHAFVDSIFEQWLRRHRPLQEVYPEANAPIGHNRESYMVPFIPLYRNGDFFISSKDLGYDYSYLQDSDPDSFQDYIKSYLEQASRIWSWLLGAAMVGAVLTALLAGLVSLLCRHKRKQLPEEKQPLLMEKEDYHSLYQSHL
Kind of assay: Inhibition of tyrosinase at 500 uM.

Assay [3] deals with Radical scavenging activity. Kind of assay: Antioxidant activity assessed as DPPH radical scavenging activity after 30 mins. The format is functional. In short, it runs like this:
as §1

The next assay has as its target T2, Tyrosinase (Homo sapiens, UniProt P14679).
T2 sequence (P14679 whole entry): T1 sequence (whole entry)
Kind of assay: Inhibition of tyrosinase.

For orientation: inhibition means the drop in the measured response relative to a control, in per cent. For the compound `C=C(C)C(O)Cc1c(O)cc(O)c(C(C)=O)c1OC` (stereo not drawn), the inhibition was 10.3% in assay [1] and 8.1% in assay [2].

In general, IC50 refers to the concentration needed to halve the response being measured. Regarding VITAMIN E, the 50% inhibitory concentration (IC50) in assay [3] was 8.3 µM.

Take `COc1c(CC=C(C)C)c2c(c(O)c1C(C)=O)C=CC(C)(C)O2`: the inhibition amounted to 2.9% in assay [1] and 2.5% in assay [2]. The corresponding values for `COc1c(CC=C(C)C)c2c(c(O)c1C(C)=O)C[C@H](C(C)(C)O)O2` are 5.3% and 6.5%. The corresponding values for `COc1c(CC=C(C)C)c(O)c(C(=O)CC(C)C)c(O)c1C(C)=O` are 8.3% and 16.8%.

As to `COc1c(CC=C(C)C)c(O)c([C@H](CC(C)C)c2c(O)c(CC=C(C)C)c(O)c(C(C)=O)c2O)c(O)c1C(C)=O` [ACROVESTONE], the IC50 in assay [3] is 493 µM; against Tyrosinase, 333 µM. For `COc1c(CC=C(C)C)c(O)c(C=O)c(O)c1C(C)=O`, the inhibition in assay [1] was found to be 3.1%; in assay [2] it was 11.8%.
